Results pooled from the literature.
Lines come from different studies, so protocols differ.

Cl.O=C(O)CNC(=O)c1ccc(NC(=O)c2cc(Br)c(Br)[nH]2)c(N2CCNCC2)c1 has an MIC of > 32 mg/L (Enterococcus faecium; microbial growth, broth dilution; ATCC35667).
Cc1cc(C)c(C#N)c(SCc2ccccc2)n1 has an EC50 of > 64 µM (Trypanosoma brucei; parasite growth, resazurin; RHODESIENSE).
With Cc1ccc(Cn2cc(C(=O)NN)c(=O)c3cc(Oc4ccccc4)ccc32)cc1 the EC50 was 0.46 µM (Trypanosoma brucei; parasite growth, resazurin; 72 h).
COc1cccc(C(=O)C[S+]([O-])c2nc(C)cc(C)c2C#N)c1 (stereo not shown) has an EC50 of 25.4 µM (Trypanosoma brucei; parasite growth, resazurin).
Cc1ccc(Cn2cc(C(=O)N/N=C/c3ccc([N+](=O)[O-])o3)c(=O)c3cc([N+](=O)[O-])ccc32)cc1 has an EC50 of > 4 µM (Trypanosoma brucei; parasite growth, resazurin; 72 h).
For COc1cc(NC(=O)c2ccc(C(F)(F)F)cc2C(F)(F)F)ccc1S(N)(=O)=O, the IC50 was > 100 µM (Trypanosoma brucei; parasite growth, MTS).
For CC(C)(C)OC(=O)N[C@@H]1CCN(c2cc(C(=O)NCC(=O)O)ccc2NC(=O)c2cc(Br)c(Br)[nH]2)C1, the MIC was > 32 mg/L (Enterococcus faecium; microbial growth, broth dilution; ATCC35667).
For Cc1cc(C)c(C#N)c(SCC(=O)c2ccc(Cl)cc2)n1, the EC50 was 30.2 µM (Trypanosoma brucei; parasite growth, resazurin; RHODESIENSE).
With O=C(N/N=C/c1ccc([N+](=O)[O-])o1)c1cn(Cc2ccccc2)c2ccc([N+](=O)[O-])cc2c1=O the EC50 was 0.37 µM (Trypanosoma brucei; parasite growth, resazurin; 72 h).
The EC50 of Cc1cc(C)c(C#N)c(SCC(=O)c2ccc(F)cc2)n1 is reported as 42.6 µM (Trypanosoma brucei; parasite growth, resazurin).
Cl.N[C@H]1CCN(c2cc(C(=O)NCC(=O)O)ccc2NC(=O)c2cc(Br)c(Br)[nH]2)C1 gave an MIC of > 32 mg/L (Enterococcus faecium; microbial growth, broth dilution; ATCC35667).
N=C(N)c1ccc(OCCCCCOc2ccc(C(=N)N)cc2)cc1 has an EC50 of 0.016 µM (Trypanosoma brucei; parasite growth, SYBR Green).
Cc1ccc(Cn2cc(C(=O)N/N=C/c3ccc([N+](=O)[O-])o3)c(=O)c3cc(Cl)c(Cl)cc32)cc1 gave an EC50 of 1.02 µM (Trypanosoma brucei; parasite growth, resazurin; 72 h).
Cc1cc(C)c(C(N)=O)c(SCC(=O)c2ccc(Cl)cc2Cl)n1 has an EC50 of > 64 µM (Trypanosoma brucei; parasite growth, resazurin).
Cc1[nH]c(C(=O)Nc2ccc(C(=O)NCC(=O)O)cc2N2CC[C@H](NC(=O)OC(C)(C)C)C2)c(Cl)c1Cl gave an MIC of > 32 mg/L (Enterococcus faecium; microbial growth, broth dilution; ATCC35667).
For COc1ccc2c(c1)c(=O)c(C(=O)NN)cn2Cc1ccccc1, the EC50 was > 4 µM (Trypanosoma brucei; parasite growth, resazurin; 72 h).
